Experimental data as given in ChEMBL document CHEMBL4308887, “Synthesis and biological evaluation of clovamide analogues with catechol functionality as potent Parkinson's disease agents in vitro and in vivo” (Bioorg Med Chem Lett, 2019).
Calls of active or inactive are those of the source. No cut-off for these calls is given here.

What was measured:
SH-SY5Y [1] = assay: Neuroprotection against H2O2-induced toxicity in human SH-SY5Y cells assessed as decrease in LDH release preincubated for 6 hrs followed by H2O2 addition and measured after 24 hrs; format: functional, cell-based
How it was run: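 Cells pretreated with test agent (1 or 10 μM), then 600 μM H₂O₂; plasma membrane damage read as LDH leakage into medium (U/L). DMSO below 0.1% in all groups. Mean ± S.E.M. of three independent experiments.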

SH-SY5Y [2] = assay: Induction of oxidative stress in non-stimulated human SH-SY5Y cells assessed as reactive oxygen species level at 10 uM after 6 hrs by DHE dye based flow cytometry (reference value: 4.8%); format: cell-based
SH-SY5Y [3] = assay: Protection against H2O2-induced oxidative stress in human SH-SY5Y cells assessed as reduction in MDA level preincubated for 6 hrs followed by H2O2 addition and measured after 24 hrs by thiobarbituric acid method; format: functional, cell-based
How it was run: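 Cellular SOD activity (units) and MDA content (μmol/g) measured in SH-SY5Y after pretreatment (1, 10 μM) and 600 μM H₂O₂. Mean ± S.E.M. of three independent experiments.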

SH-SY5Y [4] = assay: Protection against H2O2-induced apoptosis in human SH-SY5Y cells assessed as viable cells at 1 uM preincubated for 6 hrs followed by H2O2 addition and measured after 24 hrs by Annexin V-FITC/propidium iodide staining based flow cytometry (reference value: 12.4%); format: functional; conditions: read-out: Activity
SH-SY5Y [5] = assay: Protection against H2O2-induced apoptosis in human SH-SY5Y cells assessed as late apoptotic cells at 1 uM preincubated for 6 hrs followed by H2O2 addition and measured after 24 hrs by Annexin V-FITC/propidium iodide staining based flow cytometry (reference value: 77.5%); format: functional
SH-SY5Y [6] = assay: Protection against H2O2-induced apoptosis in human SH-SY5Y cells assessed as late apoptotic cells at 10 uM preincubated for 6 hrs followed by H2O2 addition and measured after 24 hrs by Annexin V-FITC/propidium iodide staining based flow cytometry (reference value: 3.5%); format: functional
[7] = Induction of apoptosis in non-stimulated human SH-SY5Y cells assessed as viable cells at 10 uM measured after 6 hrs by Annexin V-FITC/propidium iodide staining based flow cytometry (reference value: 92.5%); format: cell-based; conditions: read-out: Activity
SH-SY5Y [8] = assay: Induction of apoptosis in non-stimulated human SH-SY5Y cells assessed as late apoptotic cells at 10 uM measured after 6 hrs by Annexin V-FITC/propidium iodide staining based flow cytometry (reference value: 2.3%); format: cell-based
SH-SY5Y [9] = assay: Induction of apoptosis in non-stimulated human SH-SY5Y cells assessed as effect on cleaved caspase3 expression at 1 to 10 uM measured after 6 hrs by Western blot analysis; format: cell-based
How it was run: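 Bax, Bcl-2 and cleaved caspase-3 measured by western blot in SH-SY5Y cells given 1 alone, with β-actin as internal standard. Mean ± S.E.M. of three independent experiments.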

Mus musculus [10] = assay: Anti-parkinson's activity in MPTP-induced C57Bl/6 mouse model of Parkinson's disease assessed as increase in tyrosine hydroxylase expression in striatum at 10 to 20 mg/kg, ig pretreated for 10 days followed by MPTP challenge measured 10 days post MPTP addition by DAB staining based immunohistochemistry method; format: functional, organism-based
How it was run: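 Tissue taken 10 days after MPTP injection from mice dosed orally with 1 (10 or 20 mg/kg). TH in SNpc and striatum by western blot, and by DAB immunostaining. Three of the mice per group analysed. Mean ± S.D., n = 6 mice/group.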

Mus musculus [11] = assay: Anti-parkinson's activity in MPTP-induced C57Bl/6 mouse model of Parkinson's disease assessed as decrease in cleaved caspase3 expression in striatum at 10 to 20 mg/kg, ig pretreated for 10 days followed by MPTP challenge measured 10 days post MPTP addition by Western blot analysis; format: functional, organism-based
Mus musculus [12] = assay: Anti-parkinson's activity in MPTP-induced C57Bl/6 mouse model of Parkinson's disease assessed as reduction in MDA level in substantia nigra administered intragastrically pretreated for 10 days followed by MPTP challenge measured 10 days post MPTP addition by thiobarbituric acid method; format: functional, organism-based
How it was run: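 Striatum and SNpc from MPTP-treated mice dosed orally with 1 at 10 or 20 mg/kg. MDA level and SOD activity measured. Mean ± S.D., n = 6 mice/group.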

[13] = Volume of distribution at steady state in Sprague-Dawley rat at 25 mg/kg, po by LC-MS/MS analysis; format: ADME, organism-based; conditions: in vivo
How it was run: (§1)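 Male Sprague–Dawley rats (n = 3) dosed i.v. 5 mg/kg (5% DMSO, 2% F68, 93% saline) or p.o. 25 mg/kg (0.5% methylcellulose, 1% Tween 80). Orbital blood at 0.083–24 h (12 points). Plasma concentration–time profiles gave Cl, Vdss, AUC, T1/2, Tmax, Cmax, MRT and absolute F.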

[14] = Tmax in Sprague-Dawley rat at 25 mg/kg, po by LC-MS/MS analysis; format: ADME, organism-based; conditions: in vivo; how it was run: as §1
[15] = Cmax in Sprague-Dawley rat at 25 mg/kg, po by LC-MS/MS analysis; format: ADME, organism-based; design: dose 25 mg/kg, route oral; conditions: in vivo
How it was run: (§2)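 Male Sprague–Dawley rats dosed with 1 at 5 mg/kg i.v. (vehicle 5% DMSO, 2% F68, 93% saline) or 25 mg/kg p.o. (0.5% methylcellulose with 1% Tween 80). Orbital blood sampled at 0.083–24 h, 12 time points. Plasma PK parameters derived. Mean ± SD, n = 3.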

[16] = Clearance in Sprague-Dawley rat at 5 mg/kg, iv by LC-MS/MS analysis; format: ADME, organism-based; conditions: in vivo; how it was run: as §2
[17] = Volume of distribution at steady state in Sprague-Dawley rat at 5 mg/kg, iv by LC-MS/MS analysis; format: ADME, organism-based; conditions: in vivo, read-out: Vdss; how it was run: as §1
[18] = Activation of PI3K/Akt/mTOR signaling in human SH-SY5Y cells assessed as up regulation of HO-1 expression at 0.1 uM after 24 hrs by Western blot analysis relative to control; format: cell-based
How it was run: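 HO-1 western blot in SH-SY5Y cells incubated 24 h with 1 at 0.1, 1 or 10 μM, without H₂O₂. Band densitometry expressed as % of control. Mean ± S.E.M. from three independent experiments.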

SH-SY5Y [19] = assay: Neuroprotection against H2O2-induced cell death in human SH-SY5Y cells at 10 uM preincubated for 6 hrs followed by H2O2 addition and measured after 24 hrs in presence of HO-1 inhibitor ZnPPIX by MTT assay; format: functional, cell-based
How it was run: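 Cells pretreated with ZnPPIX (10 μM) for 1 h and with 1 (10 μM) for 6 h, then exposed to 600 μM H₂O₂ for 24 h. Viability by MTT. Mean ± S.E.M., three independent experiments.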

SH-SY5Y [20] = assay: Neuroprotection against H2O2-induced cell death in human SH-SY5Y cells assessed as cell viability at 10 uM preincubated for 6 hrs followed by H2O2 addition and measured after 24 hrs in presence of PI3K/Akt/mTOR inhibitor rapamycin by MTT assay relative to control; format: functional; conditions: read-out: Activity
How it was run: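 SH-SY5Y cells preincubated 1 h with LY294002 (5 μM) or rapamycin (100 nM). Then 1 (10 μM) for 6 h, then 600 μM H₂O₂. Viability by MTT. Mean ± S.E.M., three independent experiments.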

**Q.** With `COC(=O)[C@H](Cc1ccccc1)NC(=O)/C=C/c1ccc(O)c(O)c1` [N-CAFFEOYL-PHENYLALANINE METHYL ESTER] as the compound, how does the Activity (SH-SY5Y [1]) read?
**A.** Dose-dependent effect

**Q.** And the Activity (SH-SY5Y [2])?
**A.** 7.3%

**Q.** What about the Activity (SH-SY5Y [3]) of the same compound?
**A.** Dose-dependent effect

**Q.** And the viability at 1 µM (SH-SY5Y [4])?
**A.** 72%

**Q.** And the Activity (SH-SY5Y [5])?
**A.** 17.8%

**Q.** What about the Activity (SH-SY5Y [6]) of the same compound?
**A.** 1.5%

**Q.** What about the viability at 6 h, 10 µM [7] of the same compound?
**A.** 94.8%

**Q.** And the Activity (SH-SY5Y [8])?
**A.** 2.7%

**Q.** What about the Activity (SH-SY5Y [9]) of the same compound?
**A.** Non-Toxic

**Q.** And the Activity (Mus musculus [10])?
**A.** Active

**Q.** What about the Activity (Mus musculus [11]) of the same compound?
**A.** Active

**Q.** And the Activity (Mus musculus [12])?
**A.** Dose-dependent effect

**Q.** What about the Vdss [13] of the same compound?
**A.** 5.98 L/kg

**Q.** What about the Tmax [14] of the same compound?
**A.** 2 h

**Q.** What about the Cmax [15] of the same compound?
**A.** 808 ng/mL

**Q.** And the clearance [16]?
**A.** 25.5 mL/min/kg

**Q.** And the Vd [17]?
**A.** 2.25 L/kg

**Q.** And the Activity [18]?
**A.** 111%

**Q.** And the Activity (SH-SY5Y [19])?
**A.** inactive

**Q.** What about the viability at 10 µM (SH-SY5Y [20]) of the same compound?
**A.** 65.9%
